The record followed here is ChEMBL document CHEMBL1287787, “Design and synthesis of disubstituted thiophene and thiazole based inhibitors of JNK” (Bioorg Med Chem Lett, 2010).

Series [1] has as its target T1, Mitogen-activated protein kinase 10 (Homo sapiens, UniProt P53779). Put plainly: Inhibition of recombinant JNK3 after 60 mins by TR-FRET assay.
The target in series [2] is Mitogen-activated protein kinase 9 (Homo sapiens, UniProt P45984). Put plainly: Inhibition of recombinant JNK2 after 60 mins by TR-FRET assay. On the technique in general: TR-FRET usually uses a lanthanide donor and a delayed reading to cut background.
The target in series [3] is T2, Mitogen-activated protein kinase 1 (Homo sapiens, UniProt P28482). Put plainly: Inhibition of recombinant Erk2 after 60 mins by TR-FRET assay.
For series [4], the target named is Mitogen-activated protein kinase 8 (Homo sapiens, UniProt P45983). Put plainly: Inhibition of recombinant JNK1 after 60 mins by TR-FRET assay.
Series [5] in a line: Metabolic stability in human liver microsomes assessed as compound remaining after 30 mins. The class given is ADME, Microsome. The note with it: read-out: Stability. A digest of the protocol:
(§1)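 Test compound incubated with mouse or human liver microsomes for 30 min. Read-out is the percent of parent compound remaining at the end of the incubation.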
A general note: Liver microsomes are vesicles of endoplasmic reticulum, rich in cytochrome P450 enzymes.

A short description of series [6]: Solubility of compound in Hank's buffered salt solution. The class given is physicochemical.
The test system of series [7] is MDCK. The experiment in a line: Efflux ratio of permeability from […] side in MDCK cells expressing p-gp after 120 mins. The class given is ADME, cell-based, Canis lupus familiaris. The note with it: dog, 2 h.
Series [8] relates to MDR1. The experiment in a line: Permeability from apical to basolateral side of MDCK cells expressing MDR1 after 120 mins. The class given is ADME, cell-based, Canis lupus familiaris. The note with it: dog, read-out: permeability.
Series [9] in a line: Metabolic stability in mouse liver microsomes assessed as compound remaining after 30 mins. The class given is ADME, Microsome. The note with it: read-out: Stability. Put shortly: as §1
Series [10] deals with Serine/threonine-protein kinase Chk1 (Homo sapiens) (UniProt O14757). The experiment in a line: Inhibition of CHEK1 at 10 uM.
The target of series [11] is T2, Mitogen-activated protein kinase 1. The experiment in a line: Inhibition of MAPK1 at 10 uM.
In series [12] the target is Dual specificity tyrosine-phosphorylation-regulated kinase 1B (Homo sapiens) (UniProt Q9Y463). Put plainly: Inhibition of DYRK1B at 10 uM.
The target of series [13] is Receptor tyrosine-protein kinase erbB-4 (Homo sapiens) (UniProt Q15303). Put plainly: Inhibition of ERBB4 at 10 uM.
Series [14] concerns the target Glycogen synthase kinase-3 beta (Homo sapiens) (UniProt P49841). Put plainly: Inhibition of GSK3-beta at 10 uM.
The target in series [15] is Protein-tyrosine kinase 2-beta (Homo sapiens) (UniProt Q14289). The experiment in a line: Inhibition of PTK2B at 10 uM.
Series [16] addresses Serine/threonine-protein kinase 3 (Homo sapiens) (UniProt Q13188). Put plainly: Inhibition of STK3 at 10 uM.
For series [17], the target named is Dual specificity protein kinase CLK1 (Homo sapiens) (UniProt P49759). Put plainly: Inhibition of CLK1 at 10 uM.
The test system of series [18] is RAF proto-oncogene serine/threonine-protein kinase (Homo sapiens), P04049 [Y340D,Y341D]. The experiment in a line: Inhibition of RAF1 Y340D/Y341D mutant at 10 uM.
Series [19] deals with Dual specificity protein kinase TTK (Homo sapiens) (UniProt P33981). The experiment in a line: Inhibition of TTK at 10 uM.
Series [20] addresses Insulin receptor (Homo sapiens) (UniProt P06213). Put plainly: Inhibition of INSR at 10 uM.
The target of series [21] is Receptor-interacting serine/threonine-protein kinase 2 (Homo sapiens) (UniProt O43353). Put plainly: Inhibition of RIPK2 at 10 uM.
Series [22] addresses Serine/threonine-protein kinase PLK1 (Homo sapiens) (UniProt P53350). Put plainly: Inhibition of PLK1 at 10 uM.
Series [23] concerns the target Tyrosine-protein kinase JAK1 (Homo sapiens) (UniProt P23458). The experiment in a line: Inhibition of JAK1 at 10 uM.
Series [24] concerns the target RAC-alpha serine/threonine-protein kinase (Homo sapiens) (UniProt P31749). The experiment in a line: Inhibition of AKT1 at 10 uM.
The target of series [25] is Mitogen-activated protein kinase 14 (Homo sapiens, UniProt Q16539). Put plainly: Inhibition of recombinant p38alpha after 60 mins by TR-FRET assay.
In series [26] the target is Tyrosine-protein kinase ABL1 (Homo sapiens) (UniProt P00519). The experiment in a line: Inhibition of ABL1 at 10 uM.
The target of series [27] is Cyclin-dependent kinase 5/CDK5 activator 1 (Homo sapiens) (UniProt Q00535+Q15078). Put plainly: Inhibition of CDK5/p25 at 10 uM. The class given is protein-complex assay.
The target of series [28] is Macrophage colony-stimulating factor 1 receptor (Homo sapiens) (UniProt P07333). Put plainly: Inhibition of CSF1R at 10 uM.
The target in series [29] is Receptor-type tyrosine-protein kinase FLT3 (Homo sapiens) (UniProt P36888). The experiment in a line: Inhibition of FLT3 at 10 uM.
Series [30] concerns the target Serine/threonine-protein kinase PLK3 (Homo sapiens) (UniProt Q9H4B4). The experiment in a line: Inhibition of PLK3 at 10 uM.
The target of series [31] is Aurora kinase A (Homo sapiens) (UniProt O14965). Put plainly: Inhibition of AURKA at 10 uM.
Series [32] deals with PI3-kinase p110-alpha/p85-alpha (Homo sapiens) (UniProt P27986+P42336). Put plainly: Inhibition of PIK3CA/PIK3R1 at 10 uM. The class given is protein-complex assay.
The target in series [33] is Cyclin-dependent kinase 2/cyclin A (Homo sapiens) (UniProt P24941+P20248+P78396). The experiment in a line: Inhibition of CDK2/cyclin A at 10 uM. The class given is protein-complex assay.
In series [34] the target is cAMP-dependent protein kinase catalytic subunit alpha (Homo sapiens) (UniProt P17612). Put plainly: Inhibition of PRKACA at 10 uM.
Series [35] concerns the target Serine/threonine-protein kinase PAK 4 (Homo sapiens) (UniProt O96013). Put plainly: Inhibition of PAK4 at 10 uM.
In series [36] the target is Serine/threonine-protein kinase 16 (Homo sapiens) (UniProt O75716). The experiment in a line: Inhibition of STK16 at 10 uM.
Series [37] deals with Serine/threonine-protein kinase PLK2 (Homo sapiens) (UniProt Q9NYY3). The experiment in a line: Inhibition of PLK2 at 10 uM.
Series [38] addresses Rho-associated protein kinase 2 (Homo sapiens) (UniProt O75116). Put plainly: Inhibition of ROCK2 at 10 uM.
In series [39] the target is Tyrosine-protein kinase Lck (Homo sapiens) (UniProt P06239). Put plainly: Inhibition of LCK at 10 uM.
In series [40] the target is Calcium/calmodulin-dependent protein kinase type II subunit alpha (Homo sapiens) (UniProt Q9UQM7). Put plainly: Inhibition of CAMK2A at 10 uM.
The target of series [41] is Proto-oncogene tyrosine-protein kinase receptor Ret (Homo sapiens) (UniProt P07949). Put plainly: Inhibition of RET at 10 uM.
Series [42] deals with Protein kinase C beta type (Homo sapiens) (UniProt P05771). The experiment in a line: Inhibition of PRKCB1 at 10 uM.
Series [43] concerns the target Platelet-derived growth factor receptor alpha (Homo sapiens) (UniProt P16234). The experiment in a line: Inhibition of PDGFRA at 10 uM.
The target of series [44] is Tyrosine-protein kinase SYK (Homo sapiens) (UniProt P43405). Put plainly: Inhibition of SYK at 10 uM.
The target in series [45] is Cyclin-dependent kinase 1/cyclin B (Homo sapiens) (UniProt P06493+P14635+Q8WWL7+O95067). Put plainly: Inhibition of CDK1/cyclin B at 10 uM. The class given is protein-complex assay.
Series [46] concerns the target T1, Mitogen-activated protein kinase 10. The note with it: 10 uM.
Series [47] deals with Serine/threonine-protein kinase MARK2 (Homo sapiens) (UniProt Q7KZI7). The experiment in a line: Inhibition of MARK2 at 10 uM.

Mitogen-activated protein kinase 9, sequence (P45984 whole entry): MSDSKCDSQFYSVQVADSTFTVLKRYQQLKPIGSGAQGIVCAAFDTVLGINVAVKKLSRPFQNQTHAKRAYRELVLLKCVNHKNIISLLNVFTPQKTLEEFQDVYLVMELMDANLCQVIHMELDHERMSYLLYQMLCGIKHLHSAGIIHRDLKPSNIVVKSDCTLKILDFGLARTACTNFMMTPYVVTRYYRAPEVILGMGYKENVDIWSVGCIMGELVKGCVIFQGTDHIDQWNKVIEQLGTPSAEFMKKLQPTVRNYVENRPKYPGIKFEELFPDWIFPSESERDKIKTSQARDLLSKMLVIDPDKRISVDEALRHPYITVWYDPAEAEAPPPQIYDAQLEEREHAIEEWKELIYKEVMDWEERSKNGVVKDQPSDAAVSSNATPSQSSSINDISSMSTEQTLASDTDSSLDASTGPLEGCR
T1 sequence (P53779 whole entry): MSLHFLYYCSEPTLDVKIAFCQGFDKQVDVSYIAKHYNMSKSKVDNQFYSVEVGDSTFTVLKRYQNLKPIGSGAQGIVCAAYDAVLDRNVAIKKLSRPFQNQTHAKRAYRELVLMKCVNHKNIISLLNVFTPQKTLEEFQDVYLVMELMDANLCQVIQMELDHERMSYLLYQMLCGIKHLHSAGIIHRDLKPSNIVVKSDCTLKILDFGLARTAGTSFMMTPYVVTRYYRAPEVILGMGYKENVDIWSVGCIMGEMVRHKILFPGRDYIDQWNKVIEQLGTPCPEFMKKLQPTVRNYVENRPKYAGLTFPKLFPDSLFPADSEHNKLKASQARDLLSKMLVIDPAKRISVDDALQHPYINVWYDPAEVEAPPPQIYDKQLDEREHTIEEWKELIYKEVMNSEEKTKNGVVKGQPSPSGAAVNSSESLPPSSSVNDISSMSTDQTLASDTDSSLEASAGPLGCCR
T2 sequence (P28482 whole entry): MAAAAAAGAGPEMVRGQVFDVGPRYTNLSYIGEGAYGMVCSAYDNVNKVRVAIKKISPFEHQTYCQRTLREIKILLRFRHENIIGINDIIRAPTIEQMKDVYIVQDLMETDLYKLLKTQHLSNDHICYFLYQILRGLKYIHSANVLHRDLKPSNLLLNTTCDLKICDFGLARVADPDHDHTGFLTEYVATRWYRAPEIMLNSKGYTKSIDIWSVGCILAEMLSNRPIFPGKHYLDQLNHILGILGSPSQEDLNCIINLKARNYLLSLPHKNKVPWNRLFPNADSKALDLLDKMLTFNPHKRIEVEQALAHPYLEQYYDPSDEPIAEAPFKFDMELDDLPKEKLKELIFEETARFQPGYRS
Mitogen-activated protein kinase 8, sequence (P45983 whole entry): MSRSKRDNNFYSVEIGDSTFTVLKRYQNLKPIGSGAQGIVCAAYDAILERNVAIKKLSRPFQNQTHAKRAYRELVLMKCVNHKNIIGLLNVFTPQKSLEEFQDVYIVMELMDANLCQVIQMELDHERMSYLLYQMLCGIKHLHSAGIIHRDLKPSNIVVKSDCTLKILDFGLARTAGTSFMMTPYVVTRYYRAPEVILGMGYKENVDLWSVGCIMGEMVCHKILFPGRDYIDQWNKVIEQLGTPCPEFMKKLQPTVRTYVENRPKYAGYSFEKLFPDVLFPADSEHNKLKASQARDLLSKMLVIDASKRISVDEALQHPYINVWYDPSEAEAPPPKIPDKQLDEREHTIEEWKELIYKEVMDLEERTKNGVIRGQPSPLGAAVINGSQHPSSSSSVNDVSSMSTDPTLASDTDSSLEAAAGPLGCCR
Mitogen-activated protein kinase 14, sequence (Q16539 whole entry): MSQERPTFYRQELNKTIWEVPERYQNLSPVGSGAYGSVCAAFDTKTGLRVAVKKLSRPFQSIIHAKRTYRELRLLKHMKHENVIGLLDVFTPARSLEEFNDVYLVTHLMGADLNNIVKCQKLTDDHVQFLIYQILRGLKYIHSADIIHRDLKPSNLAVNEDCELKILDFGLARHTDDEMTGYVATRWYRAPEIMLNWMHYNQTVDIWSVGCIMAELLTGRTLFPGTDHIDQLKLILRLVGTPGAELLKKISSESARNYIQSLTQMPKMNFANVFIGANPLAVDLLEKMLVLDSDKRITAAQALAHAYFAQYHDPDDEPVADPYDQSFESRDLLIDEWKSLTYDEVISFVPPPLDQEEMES
Dual specificity protein kinase CLK1 (Homo sapiens), sequence (P49759 whole entry, looked up): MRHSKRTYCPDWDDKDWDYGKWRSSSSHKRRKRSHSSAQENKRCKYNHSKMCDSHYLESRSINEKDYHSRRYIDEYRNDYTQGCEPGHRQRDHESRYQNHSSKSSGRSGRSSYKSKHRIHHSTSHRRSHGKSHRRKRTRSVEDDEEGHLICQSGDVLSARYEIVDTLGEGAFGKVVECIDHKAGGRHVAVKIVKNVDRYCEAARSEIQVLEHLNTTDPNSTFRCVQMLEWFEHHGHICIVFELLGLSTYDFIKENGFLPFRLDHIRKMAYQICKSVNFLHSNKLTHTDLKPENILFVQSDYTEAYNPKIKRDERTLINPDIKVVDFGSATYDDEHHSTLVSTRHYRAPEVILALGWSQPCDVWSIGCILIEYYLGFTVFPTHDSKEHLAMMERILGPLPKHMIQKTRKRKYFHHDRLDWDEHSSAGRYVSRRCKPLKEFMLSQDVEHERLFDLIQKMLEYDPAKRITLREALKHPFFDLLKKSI
Rho-associated protein kinase 2 (Homo sapiens), sequence (O75116 whole entry, looked up): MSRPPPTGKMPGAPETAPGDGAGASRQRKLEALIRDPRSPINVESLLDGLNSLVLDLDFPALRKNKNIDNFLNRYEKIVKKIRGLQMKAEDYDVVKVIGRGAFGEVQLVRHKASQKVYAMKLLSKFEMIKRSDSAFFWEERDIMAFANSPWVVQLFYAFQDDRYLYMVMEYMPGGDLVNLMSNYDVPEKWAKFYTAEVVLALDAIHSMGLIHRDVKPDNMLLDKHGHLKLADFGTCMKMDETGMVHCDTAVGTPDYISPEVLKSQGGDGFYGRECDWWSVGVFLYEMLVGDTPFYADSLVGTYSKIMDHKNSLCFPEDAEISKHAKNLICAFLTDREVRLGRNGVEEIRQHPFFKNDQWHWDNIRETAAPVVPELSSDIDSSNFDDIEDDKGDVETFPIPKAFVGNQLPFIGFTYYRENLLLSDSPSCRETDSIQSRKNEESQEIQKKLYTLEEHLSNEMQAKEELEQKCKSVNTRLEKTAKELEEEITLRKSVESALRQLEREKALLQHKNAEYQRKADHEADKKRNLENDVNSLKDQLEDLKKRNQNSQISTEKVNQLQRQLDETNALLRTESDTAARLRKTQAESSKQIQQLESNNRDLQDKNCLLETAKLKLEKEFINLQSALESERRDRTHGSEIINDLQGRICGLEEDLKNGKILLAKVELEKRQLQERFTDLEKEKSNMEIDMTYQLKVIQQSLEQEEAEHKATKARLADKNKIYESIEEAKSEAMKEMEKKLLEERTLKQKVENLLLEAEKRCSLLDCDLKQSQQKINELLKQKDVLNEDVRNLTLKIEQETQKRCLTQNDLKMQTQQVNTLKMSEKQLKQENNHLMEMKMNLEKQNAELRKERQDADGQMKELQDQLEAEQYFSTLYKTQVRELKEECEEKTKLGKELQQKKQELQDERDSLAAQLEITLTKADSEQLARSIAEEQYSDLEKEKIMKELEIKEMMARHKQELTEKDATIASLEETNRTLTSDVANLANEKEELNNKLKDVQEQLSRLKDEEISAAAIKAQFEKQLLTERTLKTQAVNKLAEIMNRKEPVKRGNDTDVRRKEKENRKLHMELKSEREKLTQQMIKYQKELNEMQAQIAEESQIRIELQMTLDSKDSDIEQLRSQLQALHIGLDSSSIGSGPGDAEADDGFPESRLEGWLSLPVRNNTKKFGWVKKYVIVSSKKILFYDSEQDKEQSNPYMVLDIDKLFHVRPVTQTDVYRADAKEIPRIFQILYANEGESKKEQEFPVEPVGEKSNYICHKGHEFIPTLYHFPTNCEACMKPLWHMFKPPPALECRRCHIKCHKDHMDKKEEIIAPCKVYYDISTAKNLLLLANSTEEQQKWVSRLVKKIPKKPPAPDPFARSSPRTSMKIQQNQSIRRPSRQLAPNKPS
Aurora kinase A (Homo sapiens), sequence (O14965 whole entry): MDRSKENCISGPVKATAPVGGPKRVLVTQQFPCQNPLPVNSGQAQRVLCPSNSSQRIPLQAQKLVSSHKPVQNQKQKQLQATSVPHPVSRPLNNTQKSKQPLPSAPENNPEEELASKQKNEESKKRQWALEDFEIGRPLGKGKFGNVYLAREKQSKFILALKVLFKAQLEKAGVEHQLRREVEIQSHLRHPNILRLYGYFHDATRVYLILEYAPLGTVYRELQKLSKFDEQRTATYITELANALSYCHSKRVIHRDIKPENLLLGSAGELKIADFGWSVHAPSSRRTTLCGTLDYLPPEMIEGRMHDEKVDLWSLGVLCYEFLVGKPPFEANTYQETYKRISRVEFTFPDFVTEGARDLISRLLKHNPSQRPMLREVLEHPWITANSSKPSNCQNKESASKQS
Serine/threonine-protein kinase PLK1 (Homo sapiens), sequence (P53350 whole entry): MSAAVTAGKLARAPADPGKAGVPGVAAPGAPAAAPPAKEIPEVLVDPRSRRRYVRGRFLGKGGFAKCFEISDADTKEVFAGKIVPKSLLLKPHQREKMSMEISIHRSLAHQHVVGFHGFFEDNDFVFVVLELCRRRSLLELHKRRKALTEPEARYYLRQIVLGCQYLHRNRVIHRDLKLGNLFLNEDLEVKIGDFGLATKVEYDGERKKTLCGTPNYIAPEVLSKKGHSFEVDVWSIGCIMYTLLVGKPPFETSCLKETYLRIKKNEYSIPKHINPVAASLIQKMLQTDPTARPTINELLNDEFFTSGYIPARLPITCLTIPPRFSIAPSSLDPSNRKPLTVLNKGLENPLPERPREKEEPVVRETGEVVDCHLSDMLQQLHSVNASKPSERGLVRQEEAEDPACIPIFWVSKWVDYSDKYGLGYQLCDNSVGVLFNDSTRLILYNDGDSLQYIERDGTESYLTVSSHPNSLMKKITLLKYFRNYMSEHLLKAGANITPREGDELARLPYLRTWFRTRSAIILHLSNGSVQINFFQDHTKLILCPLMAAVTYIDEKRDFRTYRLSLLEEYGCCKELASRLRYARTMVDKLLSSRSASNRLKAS

Take `O=C(Cc1cccc2ncccc12)Nc1ccsc1-c1nnc[nH]1`: the 50% inhibitory concentration (IC50) (as a rule, the point on the concentration scale where inhibition reaches its midpoint) is 0.56 µM in series [1], 0.71 µM in series [2], above 50 µM in [3] and 0.27 µM in series [4]. Further, the remaining at 0.5 h is 67% in [5] and 23% in [9]. Besides, in [6], the solubility (as a rule, the dissolved amount per volume that the medium holds) was above 100 µM. In addition, the Ratio in series [7] was determined as 4.2. Besides, the Papp A→B at 2 h in series [8] was found to be 6 ×10⁻⁶ cm/s.
In the case of `O=C(Cc1cccc2cnccc12)Nc1scnc1-c1cscn1`, the IC50 in series [1] is 0.077 µM; in series [2] it was 0.47 µM; in series [3], above 50 µM; in series [25] it was above 50 µM; in series [4], 0.048 µM. The Inihibition is 8% in series [10]; 16% in [11]; 21% in [12]; 4% in series [13]; 13% in series [14]; 6% in series [15]. In addition, the Inihibition in [16] is 5%; in [17] it was 7%; in [18], 5%; in series [19], 85%; in series [20], 3%; in series [21], 16%. The Inihibition in [22] amounted to 8%; in series [23], 4%; in series [24], 2%; in series [26], 7%; in series [27], 9%; in series [28], 33%. The Inihibition in [29] was found to be 37%; in [30], 17%; in series [31], 27%; in series [32] it was 31%; in series [33], 9%; in series [34], 14%. Also, the Inihibition was -4% in series [35]; 9% in series [36]; 24% in series [37]; 3% in series [38]; 6% in series [39]; 9% in series [40]. The Inihibition was 21% in series [41]; 18% in [42]; 7% in series [43]; 6% in [44]; 4% in series [45]; 69% in series [46]. Also, the Inihibition in series [47] came to 8%. The remaining at 0.5 h in series [5] worked out at 79%; in series [9], 50%. Also, in series [7], the Ratio is reported as 1.9.
As for `O=C(Cc1cccc2cnccc12)Nc1ccsc1-c1cscn1`, the IC50 in [1] is 0.16 µM; in [2], 0.94 µM; in [3], above 50 µM; in series [25], above 50 µM; in [4], 0.14 µM. In addition, the values for the remaining at 0.5 h in [5] and in series [9] were 4% and 1%, respectively. In addition, the solubility in series [6] came to 90 µM. The Ratio in series [7] is recorded as 1.1. Further, the Papp A→B at 2 h in [8] amounted to 26.1 ×10⁻⁶ cm/s.
